Hits are enriched below; roughly 4% of the tested compounds scored in any of these assays.
Arrestin-AP2 inh: inhibitors of beta-arrestin/AP2 binding, primary screen, biochemical, GPCR trafficking, flow cytometry; beta-arrestin 1 C-terminal peptide binding to AP2 beta2-adaptin appendage (human); FITC-arrestin peptide / GST-AP2 beads; AP2 beta2 appendage carries R879A mutation; inhibition, % at 10 µM; 340,000 tested, 0.31% active; AID 504490, 2011;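 active means inhibition above a set limit, near 3 SD of compounds lacking own fluorescence, cut at about 54% in these data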;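 further: plate controls were DMSO wells for no effect and 5 µM unlabelled arrestin peptide for full effect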
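System: GST-AP2 R879A glutathione beads | Also added: FITC-arrestin peptide, 50 nM | Times: 12 min plus 1 h, RT | Signal: Bead flow cytometry, FITC channel | Buffer or medium: PBS with 0.05% Tween 20 and 0.1% BSA | Read-out basis: Percent drop in bead-associated FITC signal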
FAS TE block: FAS thioesterase domain inhibitors, primary screen, biochemical, fluorescence intensity, uHTS. 360,000 tested, 0.67% active. AID 602261, 2012. inhibition, % at 15 µM. recombinant FAS-TE, OMFH fluorogenic substrate, fluorescence endpoint;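 active means compounds whose normalised, plate-corrected inhibition of enzyme fluorescence in the single-dose primary screen is 50% or more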;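 further: 0% = DMSO with enzyme and 100% = substrate without enzyme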
Cardio protect: cardioprotection against H2O2-induced cell death, primary screen, uHTS, H9c2 cells, ATPLite luminescence; 360,000 tested, 0.63% active; H9c2 cardiomyocytes, H2O2 injury protection, 2 h; protection from H2O2 cell death, % at 20 µM;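 active means compounds giving at least 50% protection of heart cells from peroxide-induced death in the single-dose screen, raw or plate-pattern-corrected value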;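 further: 0% = DMSO wells with peroxide and 100% = DMSO wells without peroxide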
hiPSC survival: enhancers of single-cell hiPSC survival, primary screen, ATPlite luminescence; 100% = ROCK inhibitor wells, 0% = DMSO; survival enhancement, % at 20 µM; 360,000 tested, 0.044% active; in the data active means survival enhancement above about 18%;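 further: cells exposed to compounds for 16 hours before the ATP read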
NR3A LBD binder: binders of NR3A ligand-binding domain, primary screen, biophysical, differential scanning fluorimetry, uHTS; Tm shift relative to glycine control, % at 25 µM; 340,000 tested, 2.5% active; AID 1259313, 2017; NR3A LBD differential scanning fluorimetry, Tm shift; 0% = protein alone, 100% = glycine-bound protein; Glutamate receptor ionotropic, NMDA 3A (GRIN3A) ligand-binding domain;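 active means melting temperature shift of at least 10% of the positive control shift, at one fixed dose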
SENP1 inh: human SENP1 catalytic domain inhibitors, primary screen, biochemical, FRET, uHTS. AID 624204, 2012. inhibition, % at 10 µM. 360,000 tested, 0.21% active. Sentrin-specific protease 1 (Homo sapiens), Q9P0U3. recombinant SENP1 catalytic domain, CyPet-SUMO1-YPet FRET cleavage;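 active means inhibition at least 30% at 10 µM, raw YFP signal under a set limit, fluorescence ratio 0.5 to 1.5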;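 further: 0% = enzyme with DMSO and 100% = no enzyme wells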
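Material – human SENP1 catalytic domain · Input – SENP1 enzyme, 20 pM final · Compound dosing – single concentration of 10 µM compound, 0.5% DMSO final · Timing – enzyme reaction for 50 min at room temperature, dark · Measured by – FRET fluorescence in CFP and YFP emission channels · Control set – no-enzyme wells low, DMSO-plus-enzyme wells high control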
Numbers without * were called inactive; nt = no result shown.

SMILES | Arrestin-AP2 inh | FAS TE block | Cardio protect | hiPSC survival | NR3A LBD binder | SENP1 inh
CC1(C(=O)N2Cc3ccccc3C2)CCN1C(=O)Cc1ccccc1 (configuration not stated) | nt | -5 | 3 | 1 | nt | 1
O=C(Nc1ccc(S(=O)(=O)N2CCOCC2)cc1)c1cc(-c2cc(Cl)ccc2O)n[nH]1 | 9 | 18 | -24 | -1 | 36* | -2
C[C@H]1Cn2cnc(C(=O)Nc3cccc(Cl)c3)c2C(=O)N1 | nt | -10 | -1 | -1 | nt | 4
COC(=O)c1cccc(CN2C(=O)C(C)Oc3ccc(C)cc32)c1 (configuration not stated) | nt | 12 | -6 | 7 | nt | 2
Cc1ccc2c(c1)C1CN(C)CCC1N2S(=O)(=O)c1ccc(C#N)cc1 (configuration not stated) | 22 | -14 | 6 | -1 | -3 | 1
Cc1cccc(-n2c(SCc3cc(=O)n4ccsc4n3)nc3ccccc3c2=O)c1 | -1 | 10 | 67* | 0 | -10 | 4
O=C1NC[C@@H](CCCCN2C[C@H](Cc3ccc(O)cc3)N(CCc3ccc(O)cc3)C(=O)C2=O)N(Cc2ccccc2)C1=O | nt | -5 | nt | 2 | nt | 0
CCn1c(C(C)NC(=O)c2cccs2)n[nH]c1=S (configuration not stated) | 7 | -4 | 0 | 2 | 10* | 1
Cc1cccc2cc(CN(Cc3ccco3)C(c3nnnn3CCc3ccccc3)C(C)C)c(=O)[nH]c12 (configuration not stated) | 0 | 16 | -13 | 1 | -2 | -1
CC(C)S(=O)(=O)c1csc(NC(=O)Nc2cccc([N+](=O)[O-])c2)c1Cl | 22 | 25 | -7 | -1 | 29* | -2
C=CCOc1cccn2c(N(C)C(=O)c3ccncc3)c(CC)nc12 | nt | -8 | 0 | 1 | nt | 3
COc1ccc(/C=N/NC(=O)c2ccc(F)cc2)cc1CN1CCc2cc(OC)c(OC)cc2C1C (configuration not stated) | -3 | -3 | 17 | 0 | -1 | -8
C#CCN(C[C@@H]1[C@@H](OC(=O)NCc2ccco2)[C@@H](OC(=O)NCc2ccco2)CN(C(=O)OC(C)C)N1C(=O)OC(C)C)S(=O)(=O)c1ccc(C)cc1 | nt | 16 | 3 | -3 | nt | 2
Cc1ccc(-c2csc(/C=C3\SC(C)C(=O)N3CC(=O)Nc3ccccc3F)n2)cc1 (configuration not stated) | 8 | 10 | -16 | 0 | 5 | 0
COc1ccc(OC)c(NC(=O)Nc2nc(CN(C)C)cs2)c1 | nt | -9 | 8 | 0 | nt | 2
O=C(/C=C/c1ccccc1)NC(NC(=S)Nc1cccc(Cl)c1)C(Cl)(Cl)Cl (configuration not stated) | 4 | 4 | -30 | -4 | 29* | -3
CC(=NO)C1CCC2C3CCC4=CC(=NO)CCC4(C)C3C(=O)CC12C (configuration not stated) | 1 | -8 | 2 | -3 | 18* | -1
NS(=O)(=O)c1ccc(NS(=O)(=O)c2ccc(NC(=O)c3ccc(-c4ccccc4)cc3)cc2)cc1 | 5 | 0 | -14 | 0 | 23* | -3
O=C(NCc1ccccc1Cl)c1csc([C@@H]2O[C@H](CO)[C@H](O)[C@H](O)[C@H]2O)n1 | nt | -10 | 1 | 2 | nt | 1
CN(CC(=O)Nc1cccc(F)c1)C(=O)c1cn(-c2ccccc2)nc1-c1ccc(Cl)cc1 | 2 | 37 | -16 | 4 | 27* | 2
COc1ccccc1OCCC(=O)OCC(=O)Nc1ccc2c(c1)OCO2 | 11 | -7 | -13 | 2 | -2 | -2
NC1=NC(=O)/C(=C/c2ccccc2OS(=O)(=O)c2ccc3ccccc3c2)S1 | -1 | -13 | 14 | -1 | 18* | 3
Cc1cccc(N(Cc2ccccc2)C(=O)CCl)c1 | 10 | 6 | -8 | -5 | -1 | 2
CCOc1cc(/C=N/NC(=O)c2cc(C3CC3)[nH]n2)ccc1O | -4 | -8 | -4 | -1 | 26* | 0
CCN(Cc1ccccc1)C(=O)CCNS(=O)(=O)c1cc(Br)cnc1N | 41 | 3 | 2 | 0 | -1 | -1
SMILES | Arrestin-AP2 inh | FAS TE block | Cardio protect | hiPSC survival | NR3A LBD binder | SENP1 inh
O=C(CN1C(=O)NC(Cc2c[nH]c3ccccc23)C1=O)Nc1ccc(Br)cc1F (configuration not stated) | -16 | 2 | -4 | 0 | 12* | 3
COc1cc(NC(=O)c2csc(N)n2)cc(C(=O)Nc2cccc(C(F)(F)F)c2)c1 | 24 | 19 | 20 | -1 | 19* | -4
O=C(CSc1nc2ccccc2o1)NCc1n[nH]c(=O)c2ccccc12 | 1 | -8 | 57* | 1 | -1 | 2
Cc1nn(-c2ccccc2)c(N2CCCC2)c1/C=N/NC(=O)c1ccccc1O | -11 | -7 | 6 | 0 | -4 | -3
CC1(C(=O)Nc2ccccc2)CCN1C(=O)CCc1ccc(Cl)cc1Cl (configuration not stated) | nt | 13 | -10 | 0 | nt | 1
Cc1ccccc1C(=O)Nc1ccc(C(=O)NNC(=O)CCCOc2ccc(Cl)cc2Cl)cc1 | -5 | -6 | -5 | -2 | 3 | 1
COc1ccc(C(=O)Oc2c(C)occc2=O)cc1OC | -1 | -5 | -3 | -3 | 0 | 1
OC(CN1CCOCC1)Cn1c2ccccc2c2ccccc21 (configuration not stated) | 34 | -5 | 20 | 0 | -2 | 1
COc1ccc(NC(=O)C2=C(C)NC(=S)NC2c2ccc(O)c(OC)c2)cc1 (configuration not stated) | 6 | -4 | 2 | 0 | 2 | 0
Cc1ccc(C(=O)CC(=O)c2cc(Cl)ccc2O)cc1 | -1 | 10 | -17 | -2 | 11* | 5
CCOC(=O)c1sc(-c2ccccc2)cc1NC(=O)Nc1ccccc1 | -1 | 38 | -7 | 2 | 16* | 1
Brc1ccc2nc(C3CCCCC3)c(Cc3ccsc3)n2c1 | nt | -7 | -3 | -1 | nt | -5
C/C(=N\OC(=O)c1cccc(C)c1)c1sc(-c2ccccc2)nc1C | 12 | -2 | -8 | -2 | 18* | 6
CN(C(=O)COC(=O)COc1ccc2ccccc2c1)c1ccccc1 | nt | 9 | -4 | -1 | nt | 2
COc1ccc(N(C(=O)c2cccc([N+](=O)[O-])c2)S(=O)(=O)c2cccs2)cc1 | 14 | 24 | 51* | -1 | 1 | 1
CCN(CC(=O)NC1CCCC1)S(=O)(=O)c1ccc(Br)cc1 | -8 | 0 | 3 | 0 | 11* | 2
COc1cccc(-c2cc(N)nn2C(=O)Nc2ccc(Cl)cc2)c1 | -8 | 7 | -7 | -1 | 27* | -1

Source: PubChem (several laboratories)
